One molecule from ChEMBL document CHEMBL3232837, “Synthesis and evaluation of new Hsp90 inhibitors based on a 1,4,5-trisubstituted 1,2,3-triazole scaffold” (J Med Chem, 2014) can be followed below.

Data set [1] deals with Heat shock protein HSP 90-beta (Homo sapiens) (UniProt P08238). Put plainly: Inhibition of HSP90 in human A431 cells overexpressing EGFR assessed as downregulation of AKT protein expression after 24 hrs by Western blot analysis. Format: cell-based. The settings on record: A-431. Summed up:
(§1)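 A431 cells treated 24 h after seeding for 24 h over a concentration range; 17-DMAG 0.2 µM as reference. Cells lysed in RIPA buffer with protease and phosphatase inhibitors, protein measured by Bradford. Equal protein run on SDS-PAGE and blotted to nitrocellulose, then probed for EGFR, Cdk4, Akt, Hsp70 and actin. ECL detection; densitometry normalized to β-actin. Run at least twice.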

Data set [2] relates to Mus musculus. The experiment in a line: In vivo inhibition of HSP90 in human A431 cells overexpressing EGFR xenografted in CD-1 nude mouse assessed as downregulation of AKT protein expression at 8 mg/kg, ip administered as q4d/week for 2 weeks starting 3 days after tumor injection measured at 2 hrs post last dose by Western blot analysis. It is filed as functional, organism-based. Set-up: dose 8 mg/kg. The settings on record: A-431. Summed up:
(§2)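 Nude-mouse s.c. xenografts given i.p. compound from day 3. Tumors excised 2 h (A431) or 6 h (GTL-16) after last dose and homogenized in tissue protein extraction reagent with 10 µg/ml protease inhibitor cocktail. Whole lysates analysed by Western blot with actin as loading control; two tumor samples per group shown.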

Data set [3] has as its target Heat shock protein HSP 90-beta (Homo sapiens) (UniProt P08238). Put plainly: Inhibition of HSP90 in human A431 cells overexpressing EGFR assessed as downregulation of EGFR protein expression after 24 hrs by Western blot analysis. Format: cell-based. The conditions noted are these: A-431. The method in brief: as §1
For orientation: A western blot detects proteins with antibodies after separation by electrophoresis.

Data set [4] deals with Heat shock protein HSP 90-alpha (Homo sapiens, UniProt P07900). The experiment in a line: Displacement of GM-FITC from full-length recombinant human Hsp90-alpha after 4 hrs by fluorescence polarization assay. For orientation: Polarisation of emitted light reports the rotation of a fluorescent probe.
The subject of data set [5] is Mus musculus. The experiment in a line: Toxicity in CD-1 nude mouse xenografted with human GTL16 cells overexpressing c-Met assessed as mortality at 5 mg/kg, ip administered as q4d/week for 2 weeks starting 3 days after tumor injection measured on day 5 post last dose relative to vehicle-treated control. It is filed as organism-based. Set-up: dose 5 mg/kg, route intraperitoneal. The conditions noted are these: in vivo. The method in brief: (§3)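 S.c. right-flank xenografts, 5 × 10^6 cells, in female athymic nude mice 5-6 weeks old. Intraperitoneal dosing in 10 mL/kg from day 3 post-implant. Lethal toxicity counted as deaths in treated mice occurring before the first control mouse died, reported as dead/treated (8 per group). Body weight loss was also tracked from the first treatment day.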
On the technique in general: Xenograft models place foreign cells or tissue in a host animal.

Data set [6] relates to Mus musculus. The experiment in a line: In vivo inhibition of HSP90 in human GTL16 cells overexpressing c-Met xenografted in CD-1 nude mouse assessed as downregulation of c-Met protein expression at 8 mg/kg, ip administered as q4d/week for 2 weeks starting 3 days after tumor injection measured at 6 hrs post last dose by Western blot analysis. Format: functional, organism-based. Set-up: dose 8 mg/kg. Summed up:
as §2

Data set [7] concerns Mus musculus. The experiment in a line: In vivo inhibition of HSP90 in human GTL16 cells overexpressing c-Met xenografted in CD-1 nude mouse assessed as downregulation of AKT protein expression at 8 mg/kg, ip administered as q4d/week for 2 weeks starting 3 days after tumor injection measured at 6 hrs post last dose by Western blot analysis. Set-up: dose 8 mg/kg. Format: functional, organism-based. The method in brief:
as §2

The subject of data set [8] is Mus musculus. Put plainly: In vivo inhibition of HSP90 in human GTL16 cells overexpressing c-Met xenografted in CD-1 nude mouse assessed as downregulation of CDK4 protein expression at 8 mg/kg, ip administered as q4d/week for 2 weeks starting 3 days after tumor injection measured at 6 hrs post last dose by Western blot analysis. It is filed as functional, organism-based. Set-up: dose 8 mg/kg. Summed up:
as §2

Data set [9] relates to Mus musculus. Put plainly: In vivo inhibition of HSP90 in human A431 cells overexpressing EGFR xenografted in CD-1 nude mouse assessed as downregulation of EGFR protein expression at 8 mg/kg, ip administered as q4d/week for 2 weeks starting 3 days after tumor injection measured at 2 hrs post last dose by Western blot analysis. Set-up: dose 8 mg/kg. The conditions noted are these: A-431. It is filed as functional, organism-based. The method in brief:
as §2

The subject of data set [10] is A-431. The experiment in a line: Antitumor activity against human A431 cells overexpressing EGFR xenografted in CD-1 nude mouse assessed as tumor growth inhibition at 8 mg/kg, ip administered as q4d/week for 2 weeks starting 3 days after tumor injection measured on day 5 post last dose relative to vehicle-treated control. Format: functional. The conditions noted are these: A-431, ip, route intraperitoneal, read-out: TGI. Summed up:
(§4)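 Female athymic nude mice, 5-6 weeks old, inoculated s.c. in right flank with 5 × 10^6 exponentially growing tumor cells. Intraperitoneal dosing in 10 mL/kg, starting 3 days post-implant. Tumor volume = d²·D/2 from calipered shortest and longest diameters, measured biweekly. TVI% = 100 − (mean TV treated/mean TV control × 100), scored 5 days after last dose. Mann-Whitney test vs vehicle group; 8 mice per group.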

For data set [11], the system named is Mus musculus. The experiment in a line: Toxicity in CD-1 nude mouse xenografted with human A431 cells overexpressing EGFR assessed as body weight loss at 8 mg/kg, ip administered as q4d/week for 2 weeks starting 3 days after tumor injection measured on day 5 post last dose relative to vehicle-treated control. The conditions noted are these: in vivo. It is filed as organism-based, A-431. Set-up: dose 8 mg/kg, route intraperitoneal. Summed up: (§5)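 Female athymic nude mice carrying s.c. xenografts, dosed i.p. (mg/10 mL/kg per administration) starting 3 days after tumor injection. BWL% = 100 − (mean BW day x/mean BW day 1 × 100), day 1 being the first treatment day. Maximum BWL% recorded. Lethal toxicity counted as deaths before the first control death.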

Data set [12] has as its system Mus musculus. Put plainly: In vivo inhibition of HSP90 in human A431 cells overexpressing EGFR xenografted in CD-1 nude mouse assessed as induction of HSP70 protein expression at 8 mg/kg, ip administered as q4d/week for 2 weeks starting 3 days after tumor injection measured at 2 hrs post last dose by Western blot analysis. It is filed as functional, organism-based. Details: dose 8 mg/kg. The conditions noted are these: A-431. Summed up: as §2

The test system of data set [13] is Mus musculus. Put plainly: Toxicity in CD-1 nude mouse xenografted with human GTL16 cells overexpressing c-Met assessed as body weight loss at 5 mg/kg, ip administered as q4d/week for 2 weeks starting 3 days after tumor injection measured on day 5 post last dose relative to vehicle-treated control. It is filed as organism-based. Details: dose 5 mg/kg, route intraperitoneal. The conditions noted are these: in vivo. The method in brief:
as §5

Data set [14] has as its target Heat shock protein HSP 90-beta (Homo sapiens) (UniProt P08238). The experiment in a line: Inhibition of HSP90 in human A431 cells overexpressing EGFR assessed as downregulation of CDK4 protein expression after 24 hrs by Western blot analysis. It is filed as cell-based. The conditions noted are these: A-431. Summed up:
as §1

In data set [15] the test system is NCI-H460. The experiment in a line: Cytotoxicity against human NCI-H460 cells assessed as growth inhibition after 72 hrs by SRB assay. The conditions noted are these: NCI-H460, 72 h. Format: functional, cell-based. Summed up:
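NCI-H460 cells grown in RPMI-1640 with 10% heat-inactivated FBS, seeded at about 10% confluence and allowed 24 h recovery. Exposed to graded drug concentrations or solvent for 72 h. Surviving fraction measured by sulforhodamine B. IC50 is the concentration giving a 50% drop in cell number vs vehicle, from dose-response curve fitting; mean of n=4 with SD.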

Data set [16] has as its system Mus musculus. The experiment in a line: Toxicity in CD-1 nude mouse xenografted with human A431 cells overexpressing EGFR assessed as mortality at 8 mg/kg, ip administered as q4d/week for 2 weeks starting 3 days after tumor injection measured on day 5 post last dose relative to vehicle-treated control. Format: organism-based, A-431. Set-up: dose 8 mg/kg, route intraperitoneal. The settings on record: in vivo. Summed up:
as §3

Data set [17] relates to Mus musculus. Put plainly: In vivo inhibition of HSP90 in human GTL16 cells overexpressing c-Met xenografted in CD-1 nude mouse assessed as induction of HSP70 protein expression at 8 mg/kg, ip administered as q4d/week for 2 weeks starting 3 days after tumor injection measured at 6 hrs post last dose by Western blot analysis. Format: functional, organism-based. Set-up: dose 8 mg/kg. The method in brief: as §2

Data set [18] is described as follows: Antitumor activity against human GTL16 cells overexpressing c-Met xenografted in CD-1 nude mouse assessed as tumor growth inhibition at 5 mg/kg, ip administered as q4d/week for 2 weeks starting 3 days after tumor injection measured on day 5 post last dose relative to vehicle-treated control. Format: functional. The settings on record: GTL 16, ip, route intraperitoneal, read-out: TGI. The method in brief:
as §4

Data set [19] concerns the target Heat shock protein HSP 90-beta (Homo sapiens) (UniProt P08238). The experiment in a line: Inhibition of HSP90 in human A431 cells overexpressing EGFR assessed as induction of HSP70 protein expression after 24 hrs by Western blot analysis. The conditions noted are these: A-431. It is filed as cell-based. Summed up:
as §1

For data set [20], the system named is Mus musculus. Put plainly: In vivo inhibition of HSP90 in human A431 cells overexpressing EGFR xenografted in CD-1 nude mouse assessed as downregulation of CDK4 protein expression at 8 mg/kg, ip administered as q4d/week for 2 weeks starting 3 days after tumor injection measured at 2 hrs post last dose by Western blot analysis. It is filed as functional, organism-based. Set-up: dose 8 mg/kg. The settings on record: A-431. The method in brief: as §2

Activity calls are given as the source filed them. The rule behind the calls is not given here.

Sequence of Heat shock protein HSP 90-beta (Homo sapiens) (P08238 whole entry): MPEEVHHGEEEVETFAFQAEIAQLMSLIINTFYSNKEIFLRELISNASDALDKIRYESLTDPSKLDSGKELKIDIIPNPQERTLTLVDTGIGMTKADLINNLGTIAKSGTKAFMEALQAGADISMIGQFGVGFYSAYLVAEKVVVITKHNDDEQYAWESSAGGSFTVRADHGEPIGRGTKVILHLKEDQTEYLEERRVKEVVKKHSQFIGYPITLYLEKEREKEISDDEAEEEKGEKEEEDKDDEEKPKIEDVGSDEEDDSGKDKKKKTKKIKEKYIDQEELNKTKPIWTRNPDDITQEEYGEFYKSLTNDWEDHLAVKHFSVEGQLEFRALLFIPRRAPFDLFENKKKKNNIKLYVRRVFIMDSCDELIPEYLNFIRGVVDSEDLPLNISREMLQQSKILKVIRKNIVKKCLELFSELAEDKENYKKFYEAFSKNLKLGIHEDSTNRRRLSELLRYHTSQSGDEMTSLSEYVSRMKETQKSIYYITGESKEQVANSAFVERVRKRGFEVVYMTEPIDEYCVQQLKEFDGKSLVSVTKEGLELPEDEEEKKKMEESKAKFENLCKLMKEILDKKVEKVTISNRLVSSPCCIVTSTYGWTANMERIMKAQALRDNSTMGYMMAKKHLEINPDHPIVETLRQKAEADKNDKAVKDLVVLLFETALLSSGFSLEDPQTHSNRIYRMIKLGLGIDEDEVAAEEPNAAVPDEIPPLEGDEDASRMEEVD

Regarding `CCNC(=O)c1nnn(-c2cc(C(C)C)c(O)cc2O)c1-c1ccc(CN2CCCC(O)C2)cc1` (stereo not given), the inhibition entry in data set [1], in data set [3], in data set [14] and in data set [19] was “Dose-dependent effect” each time. Besides, the inhibition result in data set [2], in data set [6], in data set [7], in [8], in data set [9] and in data set [12] was “Active” in each case. For the same molecule, the inhibition entry in data set [17] and in data set [20] was “Active” each time. In addition, the values for the IC50 in [4] and in data set [15] were 0.023 µM and 0.062 µM, respectively. Further, the Activity result in data set [5] and in [16] was “Non-toxic” throughout. Also, the inhibition in vivo at 8 mg/kg in [10] turned out to be 45%. The Imax in data set [11] came to 7%; in [13], 17%. In addition, the inhibition in vivo at 5 mg/kg in data set [18] amounted to 42%.

Broadly, the IC50 is the concentration that gives 50% inhibition.
